Screening results from PubChem BioAssay.
The list is not random: actives were taken first. Their share in the collection is about 4%.
TAAR1 antagonist: antagonists of human TAAR1. Q96RJ0. 360,000 compounds, 1.5% hits. inhibition, % at 3 µM. CHO RD-HGA16 TAAR1, Fluo-8 calcium fluorescence, antagonist. AID 624466;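 active = inhibition above a per-plate cutoff, the mean inhibition of test compounds on that plate plus 3 SD, cut at about 49% in these data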;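 also: 0% = DMSO plus EC80 beta-PEA response and 100% = DMSO alone without agonist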
Target sequence (Q96RJ0 whole entry, looked up): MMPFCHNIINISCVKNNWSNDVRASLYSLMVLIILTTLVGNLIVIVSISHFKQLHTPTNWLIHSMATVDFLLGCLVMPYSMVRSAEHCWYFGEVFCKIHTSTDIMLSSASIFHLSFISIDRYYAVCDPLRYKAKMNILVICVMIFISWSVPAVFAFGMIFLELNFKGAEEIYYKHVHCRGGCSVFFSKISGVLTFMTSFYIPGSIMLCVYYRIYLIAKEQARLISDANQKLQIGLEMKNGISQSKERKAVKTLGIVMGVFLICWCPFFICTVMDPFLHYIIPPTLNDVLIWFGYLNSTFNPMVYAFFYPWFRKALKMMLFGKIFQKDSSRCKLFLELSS
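test system = CHO RD-HGA16 cells bearing hTAAR1 | replication = singlicate | controls = DMSO-only wells and EC80 β-PEA-stimulated wells | reagent = EC80 β-phenethylamine stimulus | read-out basis = percent inhibition of PEA-evoked calcium signal, max/basal emission ratio | schedule = seeding 17-24 h prior, 75-min 37 °C, 30-min RT dye loading | signal = kinetic Fluo-8 calcium fluorescence measurement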
OX1R antag-1: OX1R (human) antagonism; O43613; OX1R-expressing cells, FRET antagonist read-out; inhibition, % at 6.6 µM; 330,000 compounds, 1.8% hits; in the data active = inhibition mostly above about 38%, no sharp cut-off; inactive = mostly below about 40%;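 also: 0% = agonist challenge alone and 100% = reference antagonist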
Target sequence (O43613 whole entry, looked up): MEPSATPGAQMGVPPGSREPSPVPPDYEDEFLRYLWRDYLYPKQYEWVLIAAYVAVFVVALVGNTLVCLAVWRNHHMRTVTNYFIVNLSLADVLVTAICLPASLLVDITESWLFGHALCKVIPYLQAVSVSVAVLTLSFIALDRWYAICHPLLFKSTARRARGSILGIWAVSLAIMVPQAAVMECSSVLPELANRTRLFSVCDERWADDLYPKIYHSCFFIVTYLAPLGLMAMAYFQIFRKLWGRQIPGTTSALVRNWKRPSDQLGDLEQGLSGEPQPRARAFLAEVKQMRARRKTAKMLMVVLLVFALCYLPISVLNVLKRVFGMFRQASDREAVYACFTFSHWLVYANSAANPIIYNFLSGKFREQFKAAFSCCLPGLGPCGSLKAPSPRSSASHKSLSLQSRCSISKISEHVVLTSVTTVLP
CHO parental Ca: signal in parental CHO cells, OX1R antagonist counter-screen. parental CHO-K1, ATP-induced calcium, Fluo-8 fluorescence. inhibition, % at 5.6 µM. 330,000 compounds, 0.63% hits;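 active = inhibition above that plate's mean sample inhibition plus 3 SD, cut at about 26% in these data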;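 also: 0% = ATP-challenged DMSO wells and 100% = DMSO wells without ATP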
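Material: parental CHO cells / Compound: single nominal dose of 5.6 µM per compound / Signal: Fluo-8 fluorescence / Replicates: singlicate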
TAAR1 agonist: agonists of human TAAR1; CHO RD-HGA16 TAAR1, Fluo-8 calcium fluorescence; vehicle wells 0%, saturating PEA agonist 100%; activation, % at 3 µM; 360,000 compounds, 0.99% hits;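 active = activation above the mean activation of all test compounds in the run plus 3 SD, cut at about 38% in these data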
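Signal – calcium-sensitive Fluo-8 signal, excitation 470-495, emission 515-575 nm · System – RD-HGA16 (CHO) cells co-expressing Gα16 and hTAAR1 · Incubation – 17-24 h seeding, 75 min 37 °C dye, 30 min RT · Compound dosing – 3 µM single concentration · Repeats – no replicates (n 1)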
OX1R antag-2: antagonists of human orexin 1 receptor; O43613; CHO/OX1R cells, Fluo-8 calcium fluorescence, orexin A; inhibition, % at 5 µM; 330,000 compounds, 0.43% hits;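 active = inhibition above its plate's threshold, mean inhibition of all tested compounds on the plate plus 3 SD, cut at about 37% in these data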;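 also: 0% = orexin A challenge wells and 100% = SB-334867-A antagonist wells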
TAAR1 ag conf: human TAAR1 agonism, confirmed; activation, % at 3 µM; AID 651783; CHO RD-HGA16 TAAR1, Fluo-8 calcium fluorescence; scaled: DMSO 0%, maximal phenethylamine 100%; 2,400 compounds, 82% hits; shares compounds with TAAR1 agonist;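 active = activation above a cutoff set at the run's mean compound activation plus 3 SD, cut at about 39% in these data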
Ga16 ag counter: nonselective agonist in parental cells, TAAR1 agonist counter-screen | shares compounds with TAAR1 agonist | CHO-Ga16 parental, Fluo-8 calcium fluorescence; normalized to maximal ATP response, DMSO zero | activation, % at 3 µM | 2,400 compounds, 50% hits | AID 651787;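 active = activation above the run cutoff, the mean activation over all tested wells plus 3 SD, cut at about 12% in these data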;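 also: 0% = DMSO wells and 100% = maximal ATP response on the peak over basal ratio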
TAAR1 desens: TAAR1 response desensitization, agonist counter-screen | AID 651951 | inhibition, % at 3 µM | shares compounds with TAAR1 agonist | 2,400 compounds, 46% hits | CHO RD-HGA16 hTAAR1, Fluo-8 calcium, beta-PEA response inhibition;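 active = inhibition above the run cutoff, the mean inhibition of all test compounds plus 3 SD, cut at about 49% in these data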;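 also: beta-PEA stimulus applied at its EC80; loss of beta-PEA calcium signal after compound pretreatment read as receptor desensitization; 0% = DMSO with beta-PEA at EC80 and 100% = DMSO alone without agonist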
Ga16 antag count: nonselective Ga16 antagonism, counter-screen. 2,400 compounds, 39% hits. inhibition, % at 3 µM. shares compounds with TAAR1 agonist. AID 651952. CHO-Ga16 ATP-induced calcium, Fluo-8 fluorescence;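 active = inhibition above the plate's mean compound inhibition plus 3 SD, computed per plate, cut at about 22% in these data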;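 also: 0% = EC80 ATP with DMSO and 100% = DMSO wells without ATP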
Numbers without * were called inactive; . = not tested or not shown.

SMILES	TAAR1 antagonist	OX1R antag-1	CHO parental Ca	TAAR1 agonist	OX1R antag-2	TAAR1 ag conf	Ga16 ag counter	TAAR1 desens	Ga16 antag count
CC(NC(=O)c1ccco1)C(=O)N1CCN(c2cccc(Cl)c2)CC1 (stereo not given)	12.5	3.1	-6.8	0.0	-13.6	.	.	.	.
CCOC(=O)c1cc(NC(=O)Nc2ccccc2Cl)c(C)nc1C	15.9	9.7	-1.7	3.1	-35.5	.	.	.	.
COc1cc2c(c(OC)c1OC)C1(CCCCC1)CC2NS(=O)(=O)C(C)C (stereo not given)	49.1*	.	.	91.5*	.	15.4	3.0	2.2	6.3
COc1ccc(-c2cc(C(=O)O)c3ccccc3n2)c(OC)c1	-19.4	14.9	2.2	3.1	-13.3	.	.	.	.
COc1cc(OC)cc(C(=O)NC(=S)NNC(=O)[C@H]2C[C@@H]2c2ccccc2)c1	107.1*	3.7	-24.3	173.7*	-22.3	113.0*	101.7*	89.3*	65.0*
Cc1onc(-c2ccccc2)c1C(=O)NNC(=S)NC(=O)/C=C/c1cccs1	68.5*	4.4	-1.5	114.7*	-1.8	107.0*	94.0*	78.8*	61.8*
CC(=O)Nc1sc(N/N=C/c2ccc(O)cc2)nc1-c1ccc(C)cc1	-22.3	13.2	-10.9	0.0	-18.0	.	.	.	.
CCN(CC)S(=O)(=O)c1ccc(N2CCOCC2)c(NC(=O)c2cccc3ccccc23)c1	40.4	4.4	-18.1	12.3	-15.4	.	.	.	.
O=C(NCCc1cccs1)c1ccc(CS(=O)Cc2cccc(Cl)c2)o1 (stereo not given)	21.9	.	.	63.2*	.	56.8*	0.6	38.6	5.2
COc1ccc(C(=O)NCCn2cc(SCC(=O)Nc3cc(C)on3)c3ccccc32)cc1OC	15.9	42.5	-23.1	8.1	-13.7	.	.	.	.
CC(C)(C)CCN1CCC(CN2CCNC(=O)C2=O)CC1	-2.6	.	.	1.7	.	.	.	.	.
COCCCNC(=O)c1cn(C)c(=O)c2c1c1ccccc1n2C	-20.5	-6.0	-6.7	5.6	-9.0	.	.	.	.
O=C(O)c1cc([N+](=O)[O-])ccc1NCc1ccccn1	-10.9	22.3	-7.0	1.9	0.0	.	.	.	.
COc1ccc(OCC(=O)NNC(=S)NC(=O)C2CCCCC2)cc1	28.3	26.4	-7.5	65.1*	-7.8	77.8*	50.5*	37.9	35.7*
CCOC(=O)CN1C(=O)N[C@@H](CCc2ccccc2)[C@@H](C(=O)OC)[C@H]1C	13.5	9.3	-6.0	7.1	-17.3	.	.	.	.
O=C(c1ccco1)N1CCN(C2c3ccccc3-c3ccccc32)CC1	-6.5	21.0	-25.1	5.7	-24.8	.	.	.	.
Cc1nccn1CC(=O)N/N=C/c1ccccc1O	-14.6	16.4	-16.6	59.4*	-5.4	63.5*	3.1	11.7	1.5
FC(F)(F)c1cc(CCN2CCNC[C@@H]2CC2CCCCC2)cc(C(F)(F)F)c1	43.1	-5.6	51.2*	61.2*	11.8	52.3*	60.4*	27.1	68.4*
CN(CCNC(=O)c1cn(C)c2ccc(S(=O)(=O)N(C)C)cc2c1=O)CCc1ccccc1	-16.8	6.1	-20.5	44.3*	-25.9	55.3*	1.1	4.8	-8.1
CCOC(=O)C1=CCN(S(=O)(=O)c2ccc(Br)cc2)C1c1ccc(C)cc1 (stereo not given)	-16.0	.	.	-0.4	.	.	.	.	.
CC1CCCC(C)N1C(=O)CNCc1ccc2c(c1)OCO2 (stereo not given)	3.3	15.1	-9.3	70.7*	-8.4	22.7	4.8	-3.6	-4.7
CC1CCN(C(=O)CSc2nnc(-c3cccnc3)o2)CC1	6.4	12.2	1.6	0.2	-14.6	.	.	.	.
NC(c1csc(NC(=O)Nc2cccc(Cl)c2)n1)c1ccccc1Cl (stereo not given)	34.3	.	.	52.1*	.	66.2*	27.3*	64.3*	46.6*
COc1ccccc1Cc1c(-c2cccc(Br)c2)nc2ccc(C)cn12	-28.2	.	.	3.8	.	.	.	.	.
CCCCc1cc(=O)oc2cc(C)cc(OCC(=O)N[C@@H](CSCc3ccccc3)C(=O)O)c12	15.1	14.2	-16.7	59.9*	-17.2	84.1*	43.7*	28.3	13.7
SMILES	TAAR1 antagonist	OX1R antag-1	CHO parental Ca	TAAR1 agonist	OX1R antag-2	TAAR1 ag conf	Ga16 ag counter	TAAR1 desens	Ga16 antag count
O=C(CSCc1c(F)cccc1Cl)NCCc1ccccc1	12.0	25.2	-11.2	43.0*	-17.2	79.5*	1.2	38.8	-2.0
Nc1nc(-c2ccccc2)cn1/N=C/c1ccccc1	29.7	6.3	-14.6	61.5*	-26.4	93.1*	5.4	70.1*	9.7
O=S(=O)(Nc1ccc(OC(F)F)cc1)c1ccc(-c2ccon2)s1	22.0	-9.0	-1.7	17.4	10.2	.	.	.	.
COc1ccc(CNC(=O)CN2CCN(c3ccccc3O)CC2)cc1OC	-19.4	1.8	-3.1	1.8	-15.9	.	.	.	.
O=C(Nc1ccc(Cl)c(S(=O)(=O)N2CCCCC2)c1)c1cccnc1	20.7	3.7	-20.5	5.5	-2.9	.	.	.	.
COc1ccc(C(OCC(O)CNCCc2ccccc2)c2ccc(OC)cc2)cc1 (stereo not given)	96.9*	.	.	104.5*	.	104.2*	17.5*	100.8*	27.5*
CN(C)CCCOc1ccc(C(C)(C)c2ccccc2)cc1	0.5	12.1	-0.1	74.7*	-14.3	45.0*	8.2	9.0	12.2
FC(F)C(F)(F)c1cc(-c2ccc(Cl)cc2)n[nH]1	48.5	1.9	55.5*	63.2*	73.0*	56.8*	21.8*	48.0	25.9*
CCCCc1nc2cc(C(=O)N3CCCC(COC)C3)ccc2o1 (stereo not given)	-19.0	12.5	-18.6	2.2	-19.4	.	.	.	.
O=S(=O)(Cc1ccccc1)N1CCN(Cc2ccc(F)cc2Cl)CC1	-3.0	20.1	-9.1	1.2	-16.4	.	.	.	.
O=C(OCn1ncc(Cl)c(Cl)c1=O)c1ccccc1Cl	12.3	15.5	16.6	17.8	-3.8	.	.	.	.
C/C(NCCc1ccccc1)=C1/CCOC1=O	90.1*	.	.	91.4*	.	97.5*	0.0	88.4*	2.5
CCOc1ccc(C(C)NC(=O)c2cc(=O)[nH]c3ccccc23)cc1OCC (stereo not given)	7.4	10.2	-9.6	2.8	-2.7	.	.	.	.
CCOC(=O)c1c(C)[nH]c(C)c1S(=O)(=O)N1CCN(c2cccc(C)c2)C(C)C1 (stereo not given)	-26.1	0.9	-18.9	-2.8	-9.1	.	.	.	.
CC(CNC(=O)CCc1nnc(CCC2CCCCC2)o1)c1ccccc1 (stereo not given)	1.7	19.7	-23.5	10.3	-43.0	.	.	.	.
